{"data": "Experimental data collected from several papers", "cell line": "HeLa", "read-out": "cell growth or viability"}
{"SMILES": "CC(C)[C@]12O[C@H]1[C@@H]1O[C@]13[C@]1(O[C@H]1C[C@H]1C4=C(CC[C@@]13C)C(=O)OC4)[C@@H]2O", "method": "thymidine uptake", "time": "24 h", "IC50": "12 nM"}
{"SMILES": "COc1c2c(cc3c1OCO3)[C@]13C=C[C@H](OC)C[C@@H]1[N@](C2)C[C@H]3OC(=O)c1ccoc1", "method": "WST-1", "time": "48 h", "IC50": "> 10000 nM"}
{"SMILES": "C[C@]12C=CC(=O)C[C@@H]1CC[C@@H]1[C@@H]2C(=O)C[C@@]2(C)[C@H]1CC[C@]2(C)O", "method": "MTT", "time": "24 h", "IC50": "19200 nM"}
{"SMILES": "Nc1cc(Cl)c(Cl)cc1N", "time": "72 h", "IC50": "50000 nM"}
{"SMILES": "COc1cc(C(=O)c2cc3c(-c4ccccc4)c(OC)ccc3o2)cc(OC)c1OC", "IC50": "25000 nM"}
{"SMILES": "Nc1cc(Br)c(Br)cc1N", "time": "72 h", "IC50": "20000 nM"}
{"SMILES": "CC[C@@]1(OC(=O)C(C)c2cccc(C(=O)c3ccccc3)c2)C(=O)OCc2c1cc1n(c2=O)Cc2cc3cc4c(cc3nc2-1)OCO4 (stereo partly shown)", "method": "MTT", "IC50": "270 nM"}
{"SMILES": "CC[C@H](C)[C@@H]([C@@H](CC(=O)N1CCC[C@H]1[C@H](OC)[C@@H](C)C(=O)N[C@H](C)[C@@H](O)c1ccccc1)OC)N(C)C(=O)[C@@H](NC(=O)[C@H](C(C)C)N(C)C(=O)OCc1ccc(NC(=O)[C@H](CCCNC(N)=O)NC(=O)[C@@H](NC(=O)CCCCCN2C(=O)CC(SCCC(=O)N[C@@H](Cc3cn(CCOCCNCCCCCCOc4cc(OCCCc5c(C)n[nH]c5C)cc(C(=O)O)c4)nn3)C(=O)NCCCCCC(=O)NCCCC[C@H](NC(=O)N[C@@H](CCC(=O)O)C(=O)O)C(=O)O)C2=O)C(C)C)cc1)C(C)C (stereo partly shown)", "method": "MTT", "IC50": "372 nM"}
{"SMILES": "CC[C@@]1(O)C(=O)OCc2c1cc1n(c2=O)Cc2cc3cc4c(cc3nc2-1)OCO4", "method": "MTT", "time": "72 h", "IC50": "26 nM"}
{"SMILES": "[Cl-].[Cl-].[Co+2]", "method": "MTT", "time": "48 h", "IC50": "> 150000 nM"}
{"SMILES": "O=C(Cc1ccc2ccccc2c1)N[C@H](Cc1ccccc1)C(=O)N[C@@H](Cc1ccccc1)C(=O)N[C@@H](Cc1ccc(OP(=O)(O)O)cc1)C(=O)O", "method": "MTT", "time": "48 h", "IC50": "> 500000 nM"}
{"SMILES": "N#Cc1ccc(NC(=S)NN=Cc2ccc(O)cc2)cc1", "time": "72 h", "IC50": "91 µg/mL"}
{"SMILES": "CC[C@@]1(OC(=O)Cc2c(C)n(C(=O)c3ccc(Cl)cc3)c3ccc(OC)cc23)C(=O)OCc2c1cc1n(c2=O)Cc2cc3cc4c(cc3nc2-1)OCO4", "method": "MTT", "IC50": "306 nM"}
{"SMILES": "COc1ccc(C=NNC(=S)Nc2ccc(C#N)cc2)cc1", "time": "72 h", "IC50": "31 µg/mL"}
{"SMILES": "CC[C@@]1(OC(=O)[C@@H](N)CCCCN)C(=O)OCc2c1cc1n(c2=O)Cc2cc3cc4c(cc3nc2-1)OCO4", "method": "MTT", "IC50": "24 nM"}
{"SMILES": "N#Cc1ccc(NC(=S)NN=Cc2ccccc2)cc1", "time": "72 h", "IC50": "67 µg/mL"}
{"SMILES": "CC[C@@]1(OC(=O)[C@@H](N)Cc2ccccc2)C(=O)OCc2c1cc1n(c2=O)Cc2cc3cc4c(cc3nc2-1)OCO4", "method": "MTT", "IC50": "64 nM"}
{"SMILES": "N.N.[Cl][Pt][Cl]", "time": "72 h", "IC50": "0.22 µg/mL"}
{"SMILES": "CC[C@@]1(OC(=O)C(C)c2ccc(CC(C)C)cc2)C(=O)OCc2c1cc1n(c2=O)Cc2cc3cc4c(cc3nc2-1)OCO4 (stereo partly shown)", "method": "MTT", "IC50": "> 5000 nM"}
